Source: PubChem
This is a sample that favours compounds with a hit; in the whole collection about 3.3% have one here.
rCAG binder: molecules binding r(CAG) RNA repeats; inhibition, % at 3 µM; hit rate 1.3% among 370,000; r(CAG) RNA repeat, TO-PRO-1 dye displacement fluorescence;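 active = inhibition above the plate cutoff, the mean of all test compounds on that plate plus 3 SD, cut at about 35% in these data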;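 also: 0% = DMSO alone and 100% = 100 µM mitoxantrone as full dye displacement; higher means more dye released from RNA so lower well fluorescence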
ABHD4 inh: inhibits mouse alpha/beta hydrolase domain 4 | inhibition, % at 8.92 µM | purified mABHD4, FP-Rh probe fluorescence polarization | hit rate 0.54% among 370,000 | Q8VD66;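 active = inhibition exceeding the mean over every tested compound plus 3 SD, cut at about 30% in these data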;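 also: 0% = plate median of compound wells and 100% = S159A mutant with DMSO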
Target sequence (Q8VD66 whole entry, looked up, the tested form may be a part): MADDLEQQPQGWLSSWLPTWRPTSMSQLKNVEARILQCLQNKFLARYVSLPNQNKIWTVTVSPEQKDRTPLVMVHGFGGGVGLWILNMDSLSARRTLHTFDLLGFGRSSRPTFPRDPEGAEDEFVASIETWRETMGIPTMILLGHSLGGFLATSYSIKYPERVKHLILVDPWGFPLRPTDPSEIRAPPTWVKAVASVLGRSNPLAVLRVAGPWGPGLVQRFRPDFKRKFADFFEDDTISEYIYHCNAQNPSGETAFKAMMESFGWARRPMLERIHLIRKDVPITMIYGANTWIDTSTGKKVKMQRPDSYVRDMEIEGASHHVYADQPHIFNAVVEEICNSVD
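Assay system: wild-type mouse ABHD4 protein; compound: single nominal dose of 8.92 µM, 0.89% DMSO final; schedule: 45 min + 60 min at 25 °C; measured by: FP readout, ex 525 nm / em 598 nm; evaluation: % inhibition of FP-Rh probe binding versus controls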
PRMT1 FP inh: PRMT1 (human) inhibition, primary screen; hit rate 1.3% among 370,000; recombinant PRMT1, activity-based probe fluorescence polarization; Q99873; inhibition, % at 2.79 µM;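 active = inhibition above about 21% made by adding two undisclosed values, limit read from the data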
Target sequence (Q99873 whole entry, looked up): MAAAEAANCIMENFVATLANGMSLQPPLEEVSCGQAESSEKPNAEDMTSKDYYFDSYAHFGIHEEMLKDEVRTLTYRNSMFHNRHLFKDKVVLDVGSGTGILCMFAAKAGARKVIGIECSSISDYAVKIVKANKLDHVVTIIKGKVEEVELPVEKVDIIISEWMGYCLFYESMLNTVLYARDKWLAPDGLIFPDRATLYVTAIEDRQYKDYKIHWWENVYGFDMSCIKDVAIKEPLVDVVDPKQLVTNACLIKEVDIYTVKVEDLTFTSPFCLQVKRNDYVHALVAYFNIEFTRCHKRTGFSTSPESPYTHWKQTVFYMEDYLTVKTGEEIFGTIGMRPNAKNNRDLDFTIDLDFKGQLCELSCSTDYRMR
TCR-CD3 inh: inhibitors of human TCR-CD3 interaction; TAMRA-labeled TCR probe fluorescence, biochemical; inhibition, % at 9.4 µM; hit rate 0.37% among 360,000; AID 651800; in the data active = inhibition above about 19%;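 also: recombinant mutant TCR 2C K166C tagged with TAMRA read by polarization; 0% = receptor in buffer alone and 100% = receptor with positive control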
SIAE primary: blocks human sialic acid acetylesterase; Q9HAT2; SIAE FP-Rh probe binding, fluorescence polarization; inhibition, % at 9.66 µM; hit rate 0.69% among 370,000;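 active = inhibition above a cutoff: mean of compounds within the control limits plus 3 SD of those, cut at about 17% in these data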;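 also: 0% = plate median of compound wells and 100% = probe without SIAE protein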
rCAG bind conf: r(CAG) RNA repeat binding, confirmation | shares compounds with rCAG binder | TO-PRO-1 dye displacement fluorescence | inhibition, % at 3 µM | hit rate 70% among 4,300 | AID 652065;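 active = inhibition above a per-plate cutoff, the mean inhibition of sample wells plus 3 SD, cut at about 35% in these data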;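 also: loss of TO-PRO-1 fluorescence as compound displaces dye from 1x1 AA loop RNA; 0% = DMSO only wells and 100% = 100 µM mitoxantrone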
dCAG dye counter: disrupts DNA CAG TO-PRO-1 complex, flagging rCAG hits | shares compounds with rCAG binder | d(CAG) DNA oligo TO-PRO-1 dye displacement, fluorescence | inhibition, % at 3 µM | hit rate 94% among 4,300 | AID 652068;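 active = inhibition above its plate's cutoff, the mean test-well inhibition plus 3 SD, cut at about 4.8% in these data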;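 also: 0% = DNA dye mix with DMSO and 100% = 100 µM mitoxantrone; hits displace the dye from DNA and so lower well fluorescence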
DNA CAG DR: counter-screen for rCAG binders: inhibitors of DNA CAG TO-PRO-1 complex. shares compounds with rCAG binder. DNA CAG/GTC duplex TO-PRO-1 dye displacement fluorescence. IC50, µM. hit rate 20% among 250; in the data active = IC50 below about 10 µM
PRMT1 confirm: confirmation of human PRMT1 inhibitors. shares compounds with PRMT1 FP inh. recombinant His-PRMT1, activity-based probe fluorescence polarization. inhibition, % at 2.79 µM. hit rate 42% among 3,300;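 active = mean inhibition across replicates above the hit cutoff derived for the earlier primary screen, cut at about 22% in these data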
* = called active by the depositor; . = no result given; ! = a repeat was not active.

SMILES	rCAG binder	ABHD4 inh	PRMT1 FP inh	TCR-CD3 inh	SIAE primary	rCAG bind conf	dCAG dye counter	others
Cc1cccc(NC(=O)CN2CCN(C(=O)CNC(=O)c3ccc(-c4ccccc4)cc3)CC2)c1C	6.7	-13.1	-4.7	-8.9	1.4	.	.
Cn1c(NN)nc2sc3c(c2c1=O)CC(C)(C)OC3	5.0	-1.2	0.8	2.2	8.2	.	.
O=C(O)c1cccc(NC(=S)NC(=O)c2cccc(OCc3ccccc3)c2)c1	60.9*	-36.7	1.1	-4.2	-13.7	63.7*	25.6*
CC1CCCCN1C(=O)COC(=O)CNC(=O)c1ccc(Cl)cc1Cl (stereo unspecified)	-3.3	3.8	-2.1	6.2	5.8	.	.
COc1ccccc1OCC(=O)Nc1nnc(-c2ccco2)s1	57.9*	8.8	73.0*	14.8	3.3	7.9	2.8	PRMT1 confirm=2.4
Cc1ccc(-c2csc(NC(=O)c3ccc(Br)cc3)c2C(=O)O)cc1	17.8	-8.4	1.8	-12.0	3.4	.	.
O=S(=O)(Nc1ncnc2sc3c(c12)CCC3)c1ccc(Cl)s1	56.8*	0.7	3.2	3.2	-5.1	35.5*	10.7*
O=C(Nc1ccc(Cl)c(Cl)c1)C1CCN(c2nnc(-n3cccc3)s2)CC1	5.5	-41.6	-2.3	.	-11.8	.	.
Cc1oc(C(C)(C)C)cc1C(=O)Nc1cccc(/C=C\C(=O)O)c1	17.8	-6.1	-0.3	-8.0	-1.5	.	.
C[C@H](CCC(=O)O)[C@H]1CC[C@H]2[C@@H]3CC[C@@H]4C[C@H](O)CC[C@]4(C)[C@H]3C[C@H](O)[C@]12C	36.7*!	-18.8	2.6	6.3	-0.4	40.0*	6.7*
Cc1c(NS(=O)(=O)c2cc3c(cc2Br)CCN3C(=O)C2CC2)c(=O)n(-c2ccccc2)n1C	8.5	7.0	-0.7	.	3.5	.	.
Cc1ccc(NNC(=O)c2ccno2)cc1Cl	3.0	5.5	-8.2	-3.8	1.2	.	.
O=C(CSc1nc2sc3c(c2c(=O)n1-c1ccc(Cl)cc1)CCC3)Nc1ccc(C(=O)O)cc1	58.0*	-7.4	-0.5	.	-0.6	51.7*	21.7*
Cc1ccc(NC(=O)c2ccc3nsnc3c2)c(Cl)c1	0.3	4.2	-0.1	11.7	-2.8	.	.
Cc1ccc(C(=O)NCC(c2ccco2)N2CCc3ccccc32)cc1C (stereo unspecified)	2.4	-1.5	1.0	-2.0	-1.4	.	.
S=c1[nH]nc(-c2ccncc2)n1/N=C/C(Cl)=C\c1ccccc1	39.4*	-10.8	34.3*	2.0	4.5	31.7	9.5*	PRMT1 confirm=19.4
Oc1ccc(-c2c(-c3ccsc3)sc3ccccc23)cc1	5.9	-26.4	0.4	-11.1	-7.6	.	.
COc1cc(/C=N/NC(=O)c2ccc(-c3ccccc3)cc2)cc(OC)c1OC	12.2	0.7	-1.7	3.3	2.0	.	.
O=C1C[C@@H](C(=O)Nc2ccc(Cl)cc2)[C@@H](c2ccccc2)O1	1.1	-3.7	-2.5	.	-6.8	.	.
COc1ccc(C(=O)N/C(=C/c2ccc(Cl)cc2)C(=O)Nc2ccc(C(=O)O)cc2)cc1	45.8*	-18.6	1.9	-1.2	-0.6	42.5*	11.7*
CC(COc1cccc(F)c1)CN1CCC(C(O)(c2ccccc2)c2ccccc2)CC1 (stereo unspecified)	1.2	1.4	-5.3	.	4.1	.	.
CCOC(=O)C1=C(C)N=c2s/c(=C\c3cccc(OCC(=O)O)c3)c(=O)n2C1c1ccccc1 (stereo unspecified)	75.7*	-8.9	32.4*	6.1	-0.7	74.8*	36.3*	PRMT1 confirm=9.2
O=C(Nc1nnc(-c2cccnc2)s1)c1cnc2ccccc2c1	13.6	-4.8	-0.4	.	-8.5	.	.
O=C(CCN1C(=O)/C(=C/c2ccco2)SC1=S)Nc1ccc(O)cc1C(=O)O	92.9*	20.1	68.3*	-3.8	-1.6	69.7*	26.7*	DNA CAG DR=7.29*;PRMT1 confirm=37.6*
COc1ccc2nc(N3C(=O)C(O)=C(C(=O)c4ccco4)C3c3ccc(C)o3)sc2c1 (stereo unspecified)	53.8*	23.4	34.2*	-7.6	-3.0	59.1*	18.9*	PRMT1 confirm=13.7
SMILES	rCAG binder	ABHD4 inh	PRMT1 FP inh	TCR-CD3 inh	SIAE primary	rCAG bind conf	dCAG dye counter	others
CC(=O)NC(C)C(=O)N1CCCC1C(=O)N1CCCC1C(=O)NC(C)C(=O)NC1C(=O)NC(CC(C)C)C(=O)NC2CCCCNC(=O)CCC(C(=O)NC(Cc3ccc(O)cc3)C(=O)O)NC(=O)C3CCC(=O)OCC(NC(=O)C4CCCN4C(=O)C(Cc4c[nH]c5ccccc45)NC2=O)C(=O)NC(CC(=O)OC1C)C(=O)NC(Cc1c[nH]c2ccccc12)C(=O)N3 (stereo unspecified)	17.8	-6.1	-1.1	.	1.0	.	.
O=C(CCN1C(=O)/C(=C/c2ccco2)SC1=S)Nc1ccc(C(=O)O)c(O)c1	90.2*	-13.8	39.0*	-1.9	10.3	73.2*	33.1*	DNA CAG DR=5.35*;PRMT1 confirm=30.2*
N#C/C(=N\Nc1cccc([N+](=O)[O-])c1)C(=O)c1ccc(Br)cc1	75.9*	14.0	5.5	-6.1	-6.2	87.0*	52.4*
O=S(=O)(Nc1nc2ccccc2nc1NCC1CCCO1)c1cc(Cl)ccc1Cl (stereo unspecified)	70.6*	-2.3	-6.1	3.3	-3.5	48.7*	14.4*
O=C(COC(=O)c1ccc(Sc2ncn[nH]2)c([N+](=O)[O-])c1)Nc1ccc(Cl)c(Cl)c1	64.1*	-39.0	-6.1	.	-16.8	46.4*	13.9*
Cc1ccccc1C(=O)N(Cc1ccccn1)CC1CCCO1 (stereo unspecified)	1.9	3.2	1.5	.	-1.1	.	.
Cc1ccc2c(c1)C(CS(=O)(=O)NCc1ccccc1)NC2 (stereo unspecified)	9.0	0.6	4.8	.	-1.5	.	.
O=C(NC(Cc1ccccc1)C(=O)O)/C(=C\c1ccco1)NC(=O)c1ccc(Br)cc1 (stereo unspecified)	36.8*	2.6	35.4*	11.3	-6.0	34.2	8.2*	PRMT1 confirm=5.2
CC(C(=O)Nc1ccc(O)cc1C(=O)O)N1C(=O)/C(=C\c2cccs2)SC1=S (stereo unspecified)	80.1*	12.2	58.2*	2.5	-3.5	79.8*	41.0*	PRMT1 confirm=28.0*
CC1(OC(=O)CCc2ccccc2)C(=O)C=C2C=C(c3ccc(C#N)cc3)N(Cc3ccco3)C=C2C1=O (stereo unspecified)	37.1*	22.1	28.5*	4.6	5.0	24.4	15.7*	PRMT1 confirm=9.6
O=C(O)c1[nH]c2ccc(Cl)cc2c1CC(=O)N1CCN(c2ccccc2)CC1	41.1*	0.7	1.9	-0.2	-0.1	41.5*	12.3*
CC1CCc2sc3c(c2C1)c(=O)n(CC(=O)O)c(=O)n3Cc1ccc(Cl)cc1 (stereo unspecified)	54.3*	2.2	1.1	2.3	-5.9	48.6*	13.3*
C[N+]1=C2N[C@@H](c3ccccc3)CC(=O)N2/C(=C\c2ccccc2)[C@@H]1Cc1ccccc1	.	5.6	-6.0	.	4.7	.	.
CCOc1ccccc1-n1c(=S)sc2c(=O)n(-c3ccc(F)cc3)c(SCC(=O)O)nc21	25.4	11.2	10.3	-8.1	-6.6	.	.
O=C(Nc1nc(-c2ccco2)c(-c2ccco2)s1)c1c(F)cccc1Cl	78.1*	5.1	53.8*	7.0	-6.7	28.2	14.0*	PRMT1 confirm=18.9
